Molecules are shown by their SMILES. Values after ≈ are worked out from the molar mass of the structure shown. Active and inactive are the calls of the source. The rule behind the calls is not given here.

What all share (format): functional
Assay [1] concerns KB. Description: Cytotoxicity against human KB cells by sulforhodamine B assay. The settings on record: read-out: ED50 (the source's name). An outline of the steps: (§1)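 Cells grown in RPMI-1640 with 25 mM HEPES, 0.25% sodium bicarbonate, 10% FBS and 100 µg/mL kanamycin. Freshly trypsinized cells were seeded at 1500-7500 per well, and compounds were added from DMSO-diluted stock. After 3 days, attached cells were fixed with cold 50% TCA, stained with 0.4% SRB, and read at 562 nm. ED50 is the mean of ≥3 independent determinations.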

Assay [2] can be described thus: Cytotoxicity against human KB-VIN cells by sulforhodamine B assay. The settings on record: KBVIN, read-out: ED50 (the source's name). An outline of the steps:
as §1

Assay [3] can be described thus: Selectivity index, ratio of ED50 for human KB cells to ED50 for vincristine-resistant human KB-VIN cells. An outline of the steps:
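The ratio uses ED50 values from the 3-day SRB assay run in parallel on KB and vincristine-resistant KB-VIN cells. For each line, ED50 is the concentration giving 50% reduction in 562 nm absorbance relative to untreated cells, averaged over ≥3 independent determinations.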

Another assay relates to A549. Description: Cytotoxicity against human A549 cells by sulforhodamine B assay. The settings on record: for EC50: read-out: ED50 (the source's name). An outline of the steps: as §1
Background: In SRB staining, fixed cells bind dye roughly in proportion to their protein.

The test system of a further assay is MCF7. Description: Cytotoxicity against human MCF7 cells by sulforhodamine B assay. The settings on record: read-out: ED50 (the source's name). An outline of the steps: as §1
For a further assay, the system named is HCT-8. Description: Cytotoxicity against human HCT8 cells by sulforhodamine B assay. The following applies: for EC50: read-out: ED50 (the source's name). An outline of the steps:
as §1

The test system of another assay is PC-3. As to the kind of experiment: Cytotoxicity against human PC3 cells by sulforhodamine B assay. The settings on record: for EC50: read-out: ED50 (the source's name). An outline of the steps:
as §1

For assay [4], the system named is KB. As to the kind of experiment: Cytotoxicity against human KB cells at 20 ug/mL by sulforhodamine B assay.

For `CCC1=C(OC)C(CC)(CC)C2OC(c3ccccc3)=CC(=O)C2=C1O` (configuration not stated) [6,8,8-TRIETHYL-7-METHOXY DESMOSDUMOTIN B], the EC50 stood at 20 µg/mL (≈ 56.4 µM) in the assay with KB [1] and 15.5 µg/mL (≈ 43.7 µM) in assay [2]. The “Ratio ED50” value in assay [3] is on record as 1.3.
For `CCc1ccc(-c2cc(=O)c3c(o2)C(C)(C)C(=O)C(C)=C3O)cc1` [4-ETHYL DESMOSDUMOTIN B] the same measures were 20 µg/mL (≈ 61.7 µM), 1.54 µg/mL (≈ 4.75 µM) and 13.
For `CC1=C(O)c2c(oc(-c3cc(C)cc(C)c3)cc2=O)C(C)(C)C1=O` [3,5-DIMETHYL DESMOSDUMOTIN B] the same measures were 53 µg/mL (≈ 164 µM), 2.91 µg/mL (≈ 8.97 µM) and 18.2.
Turning to `CC[C@]1(O)C[C@H]2CN(CCc3c([nH]c4ccccc34)[C@@](C(=O)OC)(c3cc4c(cc3OC)N(C=O)[C@H]3[C@@](O)(C(=O)OC)[C@H](OC(C)=O)[C@]5(CC)C=CCN6CC[C@]43[C@@H]65)C2)C1` [VINCRISTINE], the EC50 in the assay on KB [1] was 0.015 µg/mL (≈ 0.0182 µM); in assay [2], 7 µg/mL (≈ 8.49 µM); in the assay on A549, 0.004 µg/mL (≈ 0.00485 µM); in the assay with MCF7, 0.01 µg/mL (≈ 0.0121 µM); with HCT-8, 0.02 µg/mL (≈ 0.0242 µM); with PC-3, 0.01 µg/mL (≈ 0.0121 µM). In addition, in assay [3], the “Ratio ED50” value is on record as 0.002.
Turning to `CC1=C(O)c2c(oc(-c3ccc(C)cc3)cc2=O)C(C)(C)C1=O` [4-METHYL DESMOSDUMOTIN B], the EC50 in the assay with KB [1] amounted to 22.5 µg/mL (≈ 72.6 µM); in assay [2], 1.09 µg/mL (≈ 3.51 µM). The “Ratio ED50” value in assay [3] was determined as 20.7.
As to `CCC1=C(O)c2c(oc(-c3ccc(CC)cc3)cc2=O)C(CC)(CC)C1=O` [6,8,8-TRIETHYL-4-ETHYL DESMOSDUMOTIN B], the EC50 in the assay with KB [1] was found to be 8 µg/mL (≈ 21.8 µM); in assay [2] it was 0.025 µg/mL (≈ 0.0682 µM). Further, in assay [3], the “Ratio ED50” value worked out at 320.
For the compound `CCC1=C(O)c2c(occ(-c3ccccc3)c2=O)C(CC)(CC)C1=O`, the EC50 in the assay with KB [1] is 16 µg/mL (≈ 47.3 µM); in assay [2] it was 3.5 µg/mL (≈ 10.3 µM); in the assay on A549, 18 µg/mL (≈ 53.2 µM); in the assay on MCF7, 10 µg/mL (≈ 29.6 µM); in the assay with HCT-8, 12 µg/mL (≈ 35.5 µM); in the assay with PC-3, more than 20 µg/mL. In assay [3], the “Ratio ED50” value was determined as 4.6.
In the case of `CCC1=C(O)c2c(oc(-c3ccccc3)cc2=O)C(CC)(CC)C1=O` [6,8,8-TRIETHYL DESMOSDUMOTIN B], the EC50 was more than 80 µg/mL with KB [1], 0.36 µg/mL (≈ 1.06 µM) in assay [2] and more than 20 µg/mL in the assay on MCF7. Besides, the “Ratio ED50” value in assay [3] is reported as more than 222. Besides, the outcome in the assay with A549, in the assay on HCT-8 and in the assay with PC-3 was inactive.
As to `CCC1=C(O)c2c(oc(-c3ccccc3)cc2=O)C(C)(C)C1=O` [6-ETHYL-8,8-DIMETHYL DESMOSDUMOTIN B], the EC50 is more than 20 µg/mL in the assay on KB [1] and 0.6 µg/mL (≈ 1.93 µM) in assay [2]. Also, the “Ratio ED50” value in assay [3] is more than 33.
With `CCCC1=C(OC)C(CCC)(CCC)C2OC(c3ccccc3)=CC(=O)C2=C1O` (configuration not stated) [6,8,8-TRIPROPYL-7-METHOXY DESMOSDUMOTIN B], the EC50 in the assay on KB [1] stood at 8.5 µg/mL (≈ 21.4 µM); in assay [2] it was 7 µg/mL (≈ 17.7 µM). Also, in assay [3], the “Ratio ED50” value was 1.2.
Consider `COC1=C(C)C(O)=C2C(=O)C=C(c3ccccc3)OC2C1(C)C` (configuration not stated), for which the EC50 in the assay with KB [1] was 38.5 µg/mL (≈ 123 µM); in assay [2], 23 µg/mL (≈ 73.6 µM). Moreover, in assay [3], the “Ratio ED50” value amounted to 1.7.
For the compound `CC1=C(O)c2c(oc(-c3c(C)cc(C)cc3C)cc2=O)C(C)(C)C1=O` [2,4,6-TRIMETHYL DESMOSDUMOTIN B], the EC50 in assay [2] worked out at 5.82 µg/mL (≈ 17.2 µM). In the assay on KB [4], this compound returned an Activity of less than 50%. Also, the “Ratio ED50” value in assay [3] is more than 3.4.
As to `CC1=C(O)C(C)(C)c2oc(-c3ccccc3)cc(=O)c2C1=O` [DESMOTUMOTIN B], the EC50 in the assay on KB [1] is more than 40 µg/mL; in assay [2] it was 2 µg/mL (≈ 6.75 µM); in the assay on A549, more than 20 µg/mL; in the assay with MCF7, more than 20 µg/mL. In addition, in assay [3], the “Ratio ED50” value is given as more than 20. Besides, the result in the assay on HCT-8 and in the assay with PC-3 was inactive.
`CCC1=C(O)c2c(oc(-c3ccccc3C)cc2=O)C(CC)(CC)C1=O` [6,8,8-TRIETHYL-2-METHYL DESMOSDUMOTIN B]: the EC50 stood at 18 µg/mL (≈ 51.1 µM) in the assay on KB [1] and 0.1 µg/mL (≈ 0.284 µM) in assay [2].
For the compound `COC1=CC(O)=C2C(=O)C=C(c3ccccc3)OC2C1(C)C` (configuration not stated), the EC50 (with KB [1]; in assay [2]) was 1.8 µg/mL (≈ 6.03 µM) throughout. Also, in assay [3], the “Ratio ED50” value is reported as 1.
`CCC1=C(O)c2c(oc(-c3cc4ccccc4c4ccccc34)cc2=O)C(CC)(CC)C1=O` [6,8,8-TRIETHYL-2-(PHENANTHREN-9-YL) DESMOSDUMOTIN B]: the EC50 came out at 5 µg/mL (≈ 11.4 µM) in the assay with KB [1]; 4.3 µg/mL (≈ 9.81 µM) in assay [2]; 8 µg/mL (≈ 18.2 µM) in the assay on A549; 4 µg/mL (≈ 9.12 µM) with MCF7; 5.6 µg/mL (≈ 12.8 µM) in the assay with HCT-8; 6 µg/mL (≈ 13.7 µM) with PC-3. Besides, the “Ratio ED50” value in assay [3] was found to be 1.2.
For `CC1=C(O)c2c(oc(-c3ccccc3C)cc2=O)C(C)(C)C1=O` [2-METHYL DESMOSDUMOTIN B], the EC50 with KB [1] stood at 37.3 µg/mL (≈ 120 µM); in assay [2], 1.75 µg/mL (≈ 5.64 µM). The “Ratio ED50” value in assay [3] worked out at 21.3.
As to `CC1=C(O)c2c(oc(-c3cccc4ccccc34)cc2=O)C(C)(C)C1=O` [2-(NAPHTHALEN-1-YL)DESMOSDUMOTIN B], the EC50 was determined as 0.51 µg/mL (≈ 1.47 µM) with KB [1]; 0.16 µg/mL (≈ 0.462 µM) in assay [2]; 0.6 µg/mL (≈ 1.73 µM) in the assay on A549; 0.6 µg/mL (≈ 1.73 µM) with MCF7; 0.4 µg/mL (≈ 1.15 µM) in the assay with HCT-8; 0.5 µg/mL (≈ 1.44 µM) in the assay with PC-3. Also, the “Ratio ED50” value in assay [3] was determined as 3.2.
Turning to `CCCC1=C(O)c2c(oc(-c3ccccc3)cc2=O)C(CCC)(CCC)C1=O` [6,8,8-TRIPROPYL DESMOSDUMOTIN B], the EC50 came to 4 µg/mL (≈ 10.5 µM) in the assay with KB [1] and 0.63 µg/mL (≈ 1.66 µM) in assay [2]. For the same compound, the “Ratio ED50” value in assay [3] came out at 6.4.
As to `CCC1=C(O)c2c(oc(-c3ccc(C)cc3)cc2=O)C(CC)(CC)C1=O` [6,8,8-TRIETHYL-4-METHYL DESMOSDUMOTIN B], the EC50 in the assay on KB [1] was 13.8 µg/mL (≈ 39.2 µM); in assay [2], 0.03 µg/mL (≈ 0.0851 µM); in the assay on A549, 16 µg/mL (≈ 45.4 µM); with MCF7 it was more than 20 µg/mL; in the assay with HCT-8, 15 µg/mL (≈ 42.6 µM); in the assay on PC-3, 18 µg/mL (≈ 51.1 µM). Moreover, the “Ratio ED50” value in assay [3] stood at 460.
Regarding `CCc1ccc(-c2cc(=O)c3c(O)c(CC)c(O)c(CC)c3o2)cc1`, the EC50 in the assay on KB [1] was more than 20 µg/mL; in assay [2], 5 µg/mL (≈ 14.8 µM). Besides, the “Ratio ED50” value in assay [3] is more than 4.
Consider `CCC1=C(O)c2c(oc(-c3cccc4ccccc34)cc2=O)C(CC)(CC)C1=O` [2-(NAPHTHALEN-1-YL)-6,8,8-TRIETHYL DESMOSDUMOTIN B], for which the EC50 was 0.6 µg/mL (≈ 1.54 µM) with KB [1]; 0.3 µg/mL (≈ 0.772 µM) in assay [2]; 0.6 µg/mL (≈ 1.54 µM) in the assay with A549; 0.2 µg/mL (≈ 0.515 µM) in the assay on MCF7; 0.4 µg/mL (≈ 1.03 µM) in the assay on HCT-8; 0.4 µg/mL (≈ 1.03 µM) with PC-3. Also, the “Ratio ED50” value in assay [3] came to 2.
